Assay outcomes (PubChem)
The list is not random: actives were taken first. Their share in the collection is about 0.4%.
ERp5 inh: inhibitors of human ERp5; Q15084; ERp5 insulin aggregation, absorbance 650 nm, 90 min; inhibition, % at 9.99 µM; hit rate 0.05% among 350,000; AID 651711;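 active means mean replicate inhibition above about 25%, with every replicate also reaching it, limit read from the data, passing the limit was not always enough; inconclusive means only one of those two criteria met; inactive means neither criterion met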
PDI inh: blocks human protein disulfide isomerase activity | PDI insulin aggregation turbidity, A650, 90 min | inhibition, % at 10 µM | hit rate 0.052% among 350,000 | AID 588391;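 active means mean inhibition across replicates of 30% or more, whatever share of single replicates reach that level; inconclusive means mean inhibition below 30% while every single replicate reaches 30%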
Target sequence (P07237 whole entry, looked up): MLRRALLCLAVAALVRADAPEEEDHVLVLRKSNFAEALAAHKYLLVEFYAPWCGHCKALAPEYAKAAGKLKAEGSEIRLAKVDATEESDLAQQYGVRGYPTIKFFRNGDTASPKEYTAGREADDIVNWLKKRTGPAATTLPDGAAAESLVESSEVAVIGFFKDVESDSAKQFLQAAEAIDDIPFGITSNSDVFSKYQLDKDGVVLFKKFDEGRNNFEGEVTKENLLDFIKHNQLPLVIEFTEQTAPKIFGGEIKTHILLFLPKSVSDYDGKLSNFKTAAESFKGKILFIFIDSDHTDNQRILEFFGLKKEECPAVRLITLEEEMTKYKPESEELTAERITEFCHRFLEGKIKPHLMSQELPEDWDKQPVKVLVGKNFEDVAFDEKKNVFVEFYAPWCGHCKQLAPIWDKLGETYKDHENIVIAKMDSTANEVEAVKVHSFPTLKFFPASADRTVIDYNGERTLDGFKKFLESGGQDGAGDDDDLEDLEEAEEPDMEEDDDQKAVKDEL
TbMetRS inhib: Trypanosoma brucei MetRS inhibition. AID 624268. purified T. brucei MetRS, ATP depletion, Kinase-Glo luminescence. hit rate 0.4% among 360,000. inhibition, % at 11.9 µM;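 active means inhibition above a per-plate cutoff of the control wells' mean inhibition plus 3 SD, cut at about 5.5% in these data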
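Measured by: Kinase-Glo luciferase luminescence reporting remaining unconsumed ATP. Material: purified T. brucei MetRS enzyme. Doses: 11.9 µM compound single dose, 0.9% DMSO. Medium: HEPES buffer containing pyrophosphatase, BSA, spermine, DTT. Times: 15 min preincubation, 2 h reaction, all 25 °C. Reagent: methionine, ATP and bulk E. coli tRNA.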
TbMetRS confirm: confirmation of Trypanosoma brucei MetRS inhibitors | shares compounds with TbMetRS inhib | T. brucei MetRS enzyme, luminescence (ATP depletion) | inhibition, % at 11.9 µM | hit rate 93% among 1,400; in the data active means inhibition above about 7%
Jurkat tox: kills Jurkat cells in T. brucei MetRS counterscreen; Jurkat cells viability, ATP luminescence; inhibition, % at 8.3 µM; hit rate 12% among 1,400; AID 624413; shares compounds with TbMetRS inhib; in the data active means inhibition above about 15%
TbMetRS FP orth: T. brucei MetRS inhibition, orthogonal assay | shares compounds with TbMetRS inhib | purified T. brucei MetRS, fluorescence polarization | inhibition, % at 11.9 µM | hit rate 44% among 1,400 | AID 651607; in the data active means inhibition above about 17%
Of the large screens only hits and unclear results are named; the others gave an inactive call (follow-up assays come after a bar, where shown).

C#CCNC(=O)C1=C[C@@H](c2cn(C(C)=O)c3ccccc23)[C@H](CCCO)[C@@H](OCC)O1	none (no result: PDI inh, TbMetRS inhib)
CCN1C(=O)C(CC(=O)Nc2ccc(OC)cc2)N(CCc2ccc(F)cc2)C1=S (configuration not stated)	TbMetRS inhib 39 | TbMetRS confirm 46 | Jurkat tox inactive | TbMetRS FP orth 33
C[C@H]1CN([C@@H](C)CO)S(=O)(=O)c2ccc(/C=C/c3ccccc3)cc2O[C@@H]1CN(C)C(=O)CN1CCOCC1	none (no result: PDI inh, TbMetRS inhib)
O=C(CSc1nc2ncc(Cl)cc2[nH]1)Nc1cccc(F)c1	TbMetRS inhib 21.2 | TbMetRS confirm 46.6 | Jurkat tox inactive | TbMetRS FP orth 23.0
O=C(COc1ccc(S(=O)(=O)N2CCOCC2)cc1)Nc1ccc(Br)cc1	TbMetRS inhib 17.6 | TbMetRS confirm 50.2 | Jurkat tox 16.8 | TbMetRS FP orth 32.6
O=C(Nc1ccc(C(=O)O)cc1)/C(=C\C=C\c1ccccc1)NC(=O)c1cccc(Br)c1	TbMetRS inhib 11.7 | TbMetRS confirm 20.3 | Jurkat tox inactive | TbMetRS FP orth 23.4
C[C@@H]1CN([C@H](C)CO)S(=O)(=O)c2ccc(C#CC3(O)CCCC3)cc2O[C@@H]1CN(C)C(=O)Cc1ccncc1	none (no result: PDI inh, TbMetRS inhib)
Nc1ccc2nc(-c3ccc(Cl)cc3)[nH]c2c1	ERp5 inh inconclusive
O=C(C[C@@H]1C=C[C@H](NC(=O)Nc2ccc(F)cc2)[C@H](CO)O1)NCCN1CCCC1	none (no result: PDI inh, TbMetRS inhib)
Nc1ncnc2c1ncn2[C@@H]1O[C@H](CNS(=O)(=O)c2ccc3c(c2)CCN(C(=O)C(F)(F)F)C3)[C@@H](O)[C@H]1O	TbMetRS inhib 8.7 | TbMetRS confirm 17 | Jurkat tox 16 | TbMetRS FP orth inactive
CCN(CC)c1ccc(/C=N/NC(=O)Nc2ccccc2)cc1	none
C[C@H](CO)N1C[C@H](C)[C@@H](CN(C)C(=O)C2CCC2)Oc2ncc(-c3cccc(C#N)c3)cc2C1=O	none (no result: PDI inh, TbMetRS inhib)
O=C(CSc1nc2ccc(Cl)cc2[nH]1)NCCc1ccccc1	TbMetRS inhib 42.5 | TbMetRS confirm 57.9 | Jurkat tox inactive | TbMetRS FP orth 32.8
C[C@@H]1CCCCO[C@H](CN(C)C)[C@H](C)CN([C@H](C)CO)C(=O)c2cc(NS(C)(=O)=O)ccc2O1	none (no result: PDI inh, TbMetRS inhib)
COc1ccccc1C(=O)N/C(=C\c1ccc2c(c1)OCO2)C(=O)NCCc1nc2ccccc2[nH]1	TbMetRS inhib 8.8 | TbMetRS confirm 16 | Jurkat tox inactive | TbMetRS FP orth inactive
Nc1ccccc1Nc1cc(-c2ccccc2)[nH]n1	TbMetRS inhib 5.8 | TbMetRS confirm inactive | Jurkat tox 96 | TbMetRS FP orth inactive
O=C(C[C@@H]1C[C@@H]2c3cc(NC(=O)C4CCC4)ccc3O[C@@H]2[C@@H](CO)O1)NCc1cccc(F)c1	none (no result: PDI inh, TbMetRS inhib)
Cc1noc(C)c1S(=O)(=O)N(C)C[C@H]1OCCCC[C@H](C)Oc2ccc(N(C)C)cc2C(=O)N([C@@H](C)CO)C[C@@H]1C	none (no result: PDI inh, TbMetRS inhib)
O=C(CCCSc1nc2ccccc2[nH]1)N1CCN(c2ccc([N+](=O)[O-])cc2)CC1	TbMetRS inhib 9.2 (no result: ERp5 inh) | TbMetRS confirm 55.0 | Jurkat tox inactive | TbMetRS FP orth inactive
Cc1ccc(NC(=O)Cn2nc(C)c([N+](=O)[O-])c2C)cc1Cl	none
COC(=O)C[C@H]1CC[C@H]2[C@@H](COc3ccc(NS(=O)(=O)c4ccccc4F)cc3C(=O)N2C)O1	none (no result: PDI inh, TbMetRS inhib)
C/C(=N\Nc1nc2ccccc2[nH]1)c1ccc2c(c1)OCO2	TbMetRS inhib 7.3 | TbMetRS confirm 8.8 | Jurkat tox inactive | TbMetRS FP orth 18.2
CC(C)NC(=O)N(C)C[C@@H]1OCCCC[C@H](C)Oc2ccc(NC(=O)CCC(F)(F)F)cc2C(=O)N([C@@H](C)CO)C[C@@H]1C	none (no result: PDI inh, TbMetRS inhib)
CCNC(=O)[C@H]1[C@H](CO)[C@H]2Cn3c(ccc(-c4cccc(F)c4)c3=O)[C@H]2N1Cc1cc(F)ccc1F	none (no result: PDI inh, TbMetRS inhib)
COc1ccc2c3c([nH]c2c1)[C@H](CO)N(C(=O)Nc1c(C)noc1C)CC31CCN(CC2CCCC2)CC1	none (no result: PDI inh, TbMetRS inhib)
CC(C)CC#Cc1ccc2c(c1)O[C@@H](CN(C)C(=O)NC(C)C)[C@H](C)CN([C@@H](C)CO)S2(=O)=O	none (no result: PDI inh, TbMetRS inhib)
Cc1ccc(NC(=O)CNC(=O)c2ccccc2F)cc1Cl	none (no result: ERp5 inh)
CN1C(=O)c2cc(NC(=O)Nc3ccccc3)ccc2OC[C@H]2O[C@@H](CC(=O)NC3CCC3)CC[C@H]21	none (no result: PDI inh, TbMetRS inhib)
COc1cc(NC(=O)CSc2nc3ncnc(N)c3[nH]2)c(C(=O)O)cc1OC	none
Cc1cccc(C)c1NC(=O)CN(C)C(=O)c1ccc(-n2cncn2)c([N+](=O)[O-])c1	none
CN(C)S(=O)(=O)c1cccc(NC(=O)c2ccc(-n3cncn3)c([N+](=O)[O-])c2)c1	TbMetRS inhib 43 | TbMetRS confirm 78 | Jurkat tox inactive | TbMetRS FP orth 50
c1ccc2c(c1)ncn2-c1ncnc2sc3c(c12)CCCC3	none (no result: ERp5 inh)
O=C(NNC(=O)c1ccc2nonc2c1)Nc1ccc(Cl)cc1	TbMetRS inhib 10 | TbMetRS confirm 20 | Jurkat tox inactive | TbMetRS FP orth inactive
Cc1ccc2nc(SCC(=O)Nc3ccc(C)c([N+](=O)[O-])c3)[nH]c2c1	none (no result: ERp5 inh)
Cc1ccccc1OCCCC(=O)Nc1ccc(Br)cc1	TbMetRS inhib 6.4 (no result: ERp5 inh) | TbMetRS confirm 8.2 | Jurkat tox 20 | TbMetRS FP orth inactive
CCCNC(=O)[C@@]1(c2ccc([N+](=O)[O-])cc2)CC(=O)N(CC23CC4CC(CC(C4)C2)C3)[C@@H]1c1ccc(CO)cc1I	none (no result: PDI inh, TbMetRS inhib)
COc1ccccc1NC(=O)c1ccc(-n2cccn2)c([N+](=O)[O-])c1	none
O=C(CSc1nc2ccc(Cl)cc2[nH]1)NCc1ccco1	TbMetRS inhib 8.3 (no result: ERp5 inh) | TbMetRS confirm 13.0 | Jurkat tox inactive | TbMetRS FP orth inactive
Cc1ccc(S(=O)(=O)c2nc(Nc3ccccc3)sc2Cl)cc1	none
Cc1ccc(-c2nc3ccccn3c2C=O)cc1	none
O=C1CC(N(O)c2ccccc2)C(=O)N1c1cc(Cl)cc(Cl)c1 (configuration not stated)	TbMetRS inhib 13 (no result: ERp5 inh) | TbMetRS confirm 65 | Jurkat tox inactive | TbMetRS FP orth 28
C[C@@H]1CN([C@@H](C)CO)C(=O)c2cc(NC(=O)Nc3ccc(F)cc3)ccc2O[C@@H](C)CCCCO[C@@H]1CN(C)S(=O)(=O)c1ccc(Cl)cc1	none (no result: PDI inh, TbMetRS inhib)
CO[C@@H]1CN(C)C(=O)c2ccc(NC(=O)C3CC3)cc2OC[C@H](C)N(CCc2ccccc2)C[C@H]1C	none (no result: PDI inh, TbMetRS inhib)
O=C(Oc1ccc2c(c1)OCO2)C12CC3CC(CC(C3)C1)C2	none
CCCNC(=O)N1[C@H](CO)[C@H]2c3ccccc3N(C(=O)NC(C)C)C[C@H]21	none (no result: PDI inh, TbMetRS inhib)
C[C@@H]1CN([C@H](C)CO)C(=O)c2cc(NC(=O)C3CCCCC3)ccc2O[C@@H]1CN(C)C(=O)Nc1cccc2ccccc12	none (no result: PDI inh, TbMetRS inhib)
